Rows were chosen to be rich in hits. Some 6.4% of all compounds tested hit in one or more screens of this group.
Lung fibro prol: blocks proliferation of human lung fibroblasts; AID 719; LL 47 human lung fibroblast viability, ATP luminescence; stronger effect = lower value; viability, % at 10 µM; hit rate 1.1% among 85,000;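 active = viability at or below 50% in the single dose screen; inactive = viability above 50%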;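 note: compound exposure lasted 72 h before the ATP readout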
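Material: human LL 47 lung fibroblast cells; quantity: 1,150 cells/well; medium: IMEM plus 15% FBS; doses: 0.1% DMSO in all compound wells; timing: overnight attachment after seeding, then 72 h compound exposure at 37 °C; detection: CellTiter-Glo luminescence; measure: % viability of median cell-only signal; controls: cell-only wells, no compound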
Jurkat viability: cytotoxicity toward Jurkat cells; Jurkat E6.1 viability, ATP luminescence, 48 h; inhibition, % at 4 µM; hit rate 1.2% among 56,000; AID 463;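 active = inhibition above the mean inhibition of all tested compounds plus 3 SD, cut at about 28% in these data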
H69AR inhibit: growth inhibitors of human H69AR lung tumor cells; H69AR lung tumor viability, ATP luminescence, 72 h; stronger effect = lower value; viability, % at 10 µM; hit rate 6% among 85,000; AID 598;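 active = viability at or below 40%; inactive = viability above 40%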;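 note: multidrug resistant small cell line overexpressing MRP-1 efflux transporter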
HUVEC prolif 384: human endothelial cell proliferation inhibition; HUVEC proliferation, CellTiter-Glo luminescence, 72 h; stronger effect = lower value; viability, % at 10 µM (by protocol); hit rate 1.1% among 86,000;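 active = viability at or below 30%; inactive = viability above 30%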
Hits are given with their value; – = inactive; · = no result given.

SMILES	Lung fibro prol	Jurkat viability	H69AR inhibit	HUVEC prolif 384
Cc1cc(C)n(/N=C/c2ccccc2)c(=O)c1C#N	–	–	–	–
Cc1ccc(C)c(Cn2c(CN(C)Cc3ccccc3)nc3c2c(=O)n(C)c(=O)n3C)c1	–	–	–	–
COc1ccc(N2CCN(C(=O)C3CCCN(S(=O)(=O)c4cccc5cccnc45)C3)CC2)cc1 (configuration not stated)	–	–	–	–
CCOc1ccc(-c2nnn(CC(=O)Nc3cccc(OC)c3)n2)cc1OCC	–	–	–	–
CC(=O)CCc1ccc2oc(C(=O)O)c(C)c2c1	–	–	–	–
Cc1cc2c(N=O)c(NO)ccc2[nH]1	1.9	75	·	–
O=C1CC(C(=O)Nc2nccs2)C(c2ccccc2)O1 (configuration not stated)	–	·	–	–
Nc1nc(-c2ccccc2)cc(C(F)(F)F)n1	–	–	–	–
CCN(CC)CCNC(=O)c1c(O)c2cccc3c2n(c1=O)CCC3	–	–	30.7	–
CS(=O)(=O)N1CCC(C(=O)c2cccc(Cl)c2)CC1	–	–	–	–
Cc1ccc(-n2c3c(c(=O)[nH]c2=O)C(C(F)(F)F)(C(F)(F)F)NC(=O)N3)cc1	–	·	–	–
CC(NC(=O)CN1C(=O)NC(Cc2ccccc2)(Cc2ccccc2)C1=O)C12CC3CC(CC(C3)C1)C2 (configuration not stated)	–	·	6.3	–
CCC(C)(C)C1CCc2c(sc(NC(=O)c3ccoc3C)c2C(N)=O)C1 (configuration not stated)	–	·	14	–
N#CC1=C(N)C(C#N)(C#N)C(c2ccncc2)C2CN(C(=O)OCc3ccccc3)CC=C12 (configuration not stated)	–	·	7.7	–
COCCn1c(=S)[nH]c2cc(C(=O)NCCCN3CCOCC3)ccc2c1=O	–	·	–	–
Cc1cccc(NC(=O)c2cc(NC(=O)c3ccco3)ccc2N2CCCCC2)c1	–	–	–	26.0
COc1cc(C(=O)NCc2ccc(-c3nc4ccccc4o3)cc2)cc(OC)c1OC	45	–	–	–
COc1ccc(OC)c(-c2nc(C(N)=O)c3[nH]c(=O)n(-c4ccc(F)cc4)c3n2)c1	–	–	–	–
CCc1nn(-c2cc(Cl)ccc2OC)c2c1C(=O)CCC2	–	–	22.2	–
O=C1C=C(Nc2ccc(Cl)cc2)CC(c2ccco2)C1 (configuration not stated)	–	·	25.5	–
O=C(CSCc1cccc(Cl)c1)N1CCN(Cc2ccc3c(c2)OCO3)CC1	–	·	–	–
O=C(Nc1ccccc1)c1cc(N2CCOCC2)nc2ccccc12	–	·	–	–
CC(Cc1cccs1)NC(=O)Nc1ccc(Cl)c(Cl)c1 (configuration not stated)	–	·	26	–
CCOc1ccc(-c2cc(C(=O)O)c3ccccc3n2)c(OCC)c1	–	36.9	–	–
CCCCOC(=O)Sc1nc2ccccc2o1	–	–	–	–
SMILES	Lung fibro prol	Jurkat viability	H69AR inhibit	HUVEC prolif 384
c1ccc2[nH]c(NCCCN3CCOCC3)nc2c1	–	–	·	–
O=C(CSc1nc2c(cnn2-c2ccc(F)cc2)c(=O)[nH]1)N1CCCCC1	·	–	·	·
CCCc1nn(C(=O)c2ccccc2)c2c1C(=O)CC(C)(C)C2	–	·	–	–
OCCN1CCN(Cc2cc(Cl)c3cccnc3c2O)CC1	–	·	36.9	–
O=c1cc(Nc2ccc3c(c2)OCCO3)[nH]c(=O)n1C1CCCCC1	–	58.8	18.2	–
CS(=O)(=O)N(CC(O)Cn1c2ccccc2c2ccccc21)c1ccccc1 (configuration not stated)	–	–	30	–
CC1(C)CC(=O)C2=C(C1)OC(/N=C/N1CCOCC1)=C(C#N)C2c1ccccc1 (configuration not stated)	–	–	–	–
COc1ccc(OC)c(N=C(C)C2=C(O)COC2=O)c1	–	·	21.9	–
CCc1nnc(NC(=O)c2c(O)c3cccc4c3n(c2=O)CC4)s1	–	–	1.8	–
O=C(Nc1ccccc1)N(CCc1ccncc1)C1CCCCC1	–	–	–	–
COc1ccc(Cc2nc(-c3ccc(NC(=O)c4cccnc4)cc3)no2)cc1	–	–	6.0	–
CCCCOc1ccc(C(=O)Nc2ccncc2)cc1	–	91	–	–
CCOC(=O)c1sc2nc(N3CCCC3)c3c(c2c1N)CC(C)(C)OC3	·	–	·	·
CCOC(=O)N1CC=C2C(C#N)=C(N)C(C#N)(C#N)[C@H](c3ccc(OC(C)C)c(OCC)c3)[C@H]2C1	–	–	37	–
CCOc1ccccc1N1CCN(C(=O)c2ccncc2)CC1	·	–	·	·
Cc1cc(C(=O)Nc2sc3c(c2C#N)CCC(C(C)(C)C)C3)no1 (configuration not stated)	–	–	23	–
Cc1cc(C)n(C(=O)c2cc3c(s2)CCCC3)n1	–	·	–	–
O=C(O)C1CCCCC1C(=O)Nc1ccc2c(c1)OCCO2 (configuration not stated)	–	–	–	–
COc1ccc(NC(=O)c2cnc3ccccn3c2=O)cc1OC	–	–	–	–
CCC(=O)Nc1cc(-c2nn(C)c(=O)c3ccccc23)ccc1OC	·	–	·	·
O=C1CSC(c2cn(-c3ccccc3)nc2-c2cc3ccccc3oc2=O)N1Cc1ccccc1 (configuration not stated)	–	·	24	–
CC(=O)Oc1c(Cl)c(N2CCOCC2)c(OC(C)=O)c2ccccc12	–	–	1.9	–
COc1cc(OC)c(C(=O)Nc2cccc(C(C)=O)c2)cc1OC	–	·	–	–
CCc1ccccc1NS(=O)(=O)c1ccc2[nH]cc(C(=O)NCc3ccco3)c(=O)c2c1	–	–	–	27.9
COc1ccc(CCN2C(=O)C3C4C=CC(C3C2=O)C2C(=O)N(CCc3ccc(OC)c(OC)c3)C(=O)C42)cc1OC (configuration not stated)	–	·	39.6	–
SMILES	Lung fibro prol	Jurkat viability	H69AR inhibit	HUVEC prolif 384
Nc1nnc(-c2ccccc2)c(-c2ccccc2)n1	–	–	–	–
COc1ccc(CC(=O)Nc2ccc(-c3noc(-c4ccc(Cl)cc4)n3)cc2)cc1	19	·	5.1	–
COc1ccc2cc3cc(C(=O)NCCc4ccc(OC)c(OC)c4)oc3nc2c1	–	–	29	25
CCc1ccc(/C=c2\s/c(=C\C(=O)C(C)(C)C)[nH]c2=O)cc1	–	·	14.1	–
COc1ccccc1N/C(N)=N/c1nc(CSc2ccc(C)cc2)cc(=O)[nH]1	·	–	22.9	–
O=C(NCC(=O)N(c1ccccc1)C(C(=O)NCC1CCCO1)c1ccccc1)c1ccco1 (configuration not stated)	–	–	–	–
CC(=O)c1cccc(NC(=O)NCCS(C)=O)c1 (configuration not stated)	–	–	–	–
Cc1cccc(C)c1NC(=O)CSc1nc(-c2ccco2)cc(C(F)(F)F)n1	–	·	30.2	–
O=C(CSc1c2c(nc3cc(Cl)ccc13)CCCC2)NCc1ccco1	–	·	2.2	–
CCOC(=O)c1c(NC(=O)C2CCCO2)sc(C(=O)OC(C)(C)C)c1C (configuration not stated)	–	·	10.1	–
Nc1c(C(=O)C2CC2)sc2nc(-c3cccs3)cc(C(F)(F)F)c12	–	·	12	–
CCOC(=O)C(C(=O)OCC)[C@@H]1CS(=O)(=O)C[C@H]1C(C(=O)OCC)C(=O)OCC	–	–	–	–
Cc1noc(C)c1CSc1nc2[nH]ncc2c(=O)n1-c1ccccc1	·	83	·	·
O=C(Nc1ccc(N2C(=O)C3C4C=CC(C4)C3C2=O)cc1)Nc1cccnc1 (configuration not stated)	–	–	–	–
Cc1ccc(/C=N/n2cnnc2)s1	–	·	–	–
COc1ccc(OC)c(S(=O)(=O)NC(C)(C)C)c1	–	·	–	–
CC(C)(C)C(=O)Nc1sc2c(c1C#N)CCCCC2	–	·	–	–

Assay outcomes as filed in PubChem.
